Sampled rows, rich in hits. Any-hit rate of the full collection: about 4.7%.
697 NFkB inh = inhibitors of the PMA/ionomycin-induced NF-kB reporter in 697 B cells | 697 B-cell NF-kB luciferase reporter, 16 h | inhibition, % at 4 µM | 0.33% of 330,000 active | AID 435022; in the data active = inhibition above about 35%
IMP-1 inh = inhibitors of Pseudomonas aeruginosa IMP-1 metallo-beta-lactamase. purified IMP-1, nitrocefin hydrolysis, epi-absorbance fluorescence. inhibition, % at 5.6 µM. 0.45% of 290,000 active. AID 1556;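 active = inhibition above the mean plus 3 SD of all compounds in the same screening run, cut at about 4.5% in these data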;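 also: 0% = IMP-1 with DMSO and 100% = DMSO wells lacking enzyme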
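System: Purified recombinant IMP-1 metallo-beta-lactamase enzyme | Measured by: Fluorescence quenching readout, ex 480/em 530 nm | Replication: Singlicate | Incubation: 15 min preincubation plus 25 min reaction at 25 °C | Evaluation: Percent inhibition from optical density relative to buffer-blank wells | Benchmarks: DMSO with and without IMP-1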
Jurkat NFkB inh = lowers PMA/ionomycin-induced NF-kB signal in Jurkat cells. AID 435003. inhibition, % at 4 µM. 0.53% of 330,000 active. PMA/ionomycin-induced NF-kB luciferase reporter, luminescence; in the data active = inhibition above about 50%
aSyn 5UTR inh = 5' untranslated region of α-synuclein, MLPCN primary screen; alpha-synuclein 5'UTR reporter, inhibitor activity; 0.82% of 300,000 active; inhibition, % (tested at 7.5 µM); in the data active = inhibition above about 60%;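 also: H4 neuroglioblastoma cells stably carrying SNCA 5'UTR luciferase fusion; 0% = DMSO wells and 100% = positive control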
Mdm2-MdmX inh = inhibitors of human Mdm2/MdmX interaction. SaOS-2 split-luciferase Mdm2/MdmX complementation, luminescence. inhibition, % at 8 µM. 3% of 330,000 active;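 active = inhibition of at least 50% at 8 µM in the primary screen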
VIM-2 inh = inhibitors of Pseudomonas aeruginosa VIM-2 metallo-beta-lactamase. inhibition, % at 5.6 µM. purified VIM-2, nitrocefin hydrolysis, epi-absorbance fluorescence. 0.89% of 290,000 active;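 active = inhibition above the mean of all tested compounds plus 3 SD, cutoff set per screening run, cut at about 7.5% in these data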;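 also: red hydrolysis product quenches plate fluorescence so inhibitors raise well fluorescence; 0% = enzyme with DMSO and 100% = DMSO without enzyme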
VIM-2 inh confirm = VIM-2 inhibition, confirmation assay. shares compounds with IMP-1 inh. inhibition, % at 5.6 µM. 73% of 200 active. purified VIM-2 enzyme, nitrocefin absorbance; in the data active = inhibition above about 8%;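 also: 0% = enzyme with vehicle and 100% = no enzyme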
TEM-1 inh 2 = blocks E. coli TEM-1 beta-lactamase, VIM-2 IMP-1 counter-screen; AID 2184; shares compounds with IMP-1 inh; inhibition, % at 5.6 µM; nitrocefin absorbance inhibition; 50% of 200 active; in the data active = inhibition above about 0.66%
IMP-1 confirm = confirmation of P. aeruginosa IMP-1 metallo-beta-lactamase inhibitors; shares compounds with IMP-1 inh; purified IMP-1 enzyme, absorbance substrate hydrolysis; inhibition, % at 5.6 µM; 60% of 200 active; AID 2189; in the data active = inhibition above about 4.9%;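 also: 0% = enzyme with vehicle and 100% = vehicle without enzyme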
* marks the source's active call; other numbers are inactive results; / = not tested or not shown.

SMILES	697 NFkB inh	IMP-1 inh	Jurkat NFkB inh	aSyn 5UTR inh	Mdm2-MdmX inh	VIM-2 inh	VIM-2 inh confirm	TEM-1 inh 2	IMP-1 confirm
CCCCc1cc(=O)oc2cc(C)c(CN3CCCC3)c(O)c12	1	14*	13	30	26	8.3*	2	-3	5.6*
COc1ccc(Cc2nc3ccc(C(=O)NCCn4ccnc4C)cc3o2)cc1OC	2	-4	-4	-11	8	1	/	/	/
CCc1cc(=O)oc2cc(C)c(CN3CCCC(C)C3)c(O)c12 (stereo unspecified)	29	16*	21	-4	-13	8.4*	10*	-3	1
CCc1cccc(C)c1NC(=O)C1CCN(c2nn3c(=O)cc(C)nc3s2)CC1	-1	0	4	1	16	-1	/	/	/
CCc1cc(C(=O)N(C)CC(=O)N(CC(C)C)c2c(N)n(CC(C)C)c(=O)[nH]c2=O)sc1C	-5	-3	3	-12	15	-2	/	/	/
COc1ccc(/C=C2\CCCc3c2nc2ccccc2c3C(=O)O)cc1OC	-11	17*	4	-8	13	16*	23*	39*	19*
CC(=O)Oc1cc2cccc(OC(C)=O)c(=O)c2c(OC(C)=O)c1OC(C)=O	1	8.9*	11	0	25	7	2	-3	-2
COc1ccc(NC(=O)Cc2coc3ccc4ccccc4c23)cc1S(=O)(=O)N1CCOCC1	-20	-2	-19	3	16	-2	/	/	/
CN(Cc1cccs1)C(=O)Cn1cnc2ccccc2c1=O	20	-3	-2	-2	-18	-2	/	/	/
O=C(CCN1CCOCC1)NNC(=O)Nc1cccc([N+](=O)[O-])c1	-3	-1	14	17	20	0	/	/	/
Cc1ccc(OC(=O)CCNC(=O)c2ccccc2Cl)c(Br)c1	-9	/	10	-1	24	/	/	/	/
OCC[n+]1ccc(/C=C/c2c[nH]c3ccccc23)cc1	-4	1	4	-12	2	4	/	/	/
c1ccc(Nc2ccccc2Nc2ccccn2)nc1	4	50*	-7	-63	-6	32*	3	1.1*	1
CCN(CC)S(=O)(=O)c1ccc(N2CCN(C)CC2)c(NC(=O)c2cc(=O)c3ccccc3o2)c1	-11	-4	-26	2	-4	2	/	/	/
CN(C)c1ccc(/C=N/N(CCO)C2=NS(=O)(=O)c3ccccc32)cc1	-2	18*	-1	-40	2	42*	40*	42*	30*
Cn1ccnc1SCC(=O)n1c2c(c3ccccc31)CCCC2	17	5.7*	9	-13	1	29*	8.5*	-4	-1
Cc1[nH]c2ccccc2c1/C=C/c1cc[n+](C)cc1	/	9.0*	/	-12	/	10*	17*	0	3
O/C=c1\ccc2cccc3nc(C(F)(F)F)nc1c23	-5	6.8*	9	8	17	21*	33*	5.0*	11*
CCOc1ccc(Nc2nc(NCCN3CCOCC3)nc(OC)n2)cc1	-17	38*	2	4	-12	42*	0	-4	-1
CC(C)(C)Nc1nc(Cl)nc(N(C#N)CN2C(=O)c3ccccc3S2(=O)=O)n1	10	11*	-9	3	10	12*	1	-3	-2
COc1ccccc1N1N=C(c2ccc([N+](=O)[O-])cc2)CC1c1ccccc1 (stereo unspecified)	11	35*	0	9	11	31*	18*	27*	16*
O=C(O)Cn1cc(C(=S)N2CCCCC2)c2ccccc21	15	5.0*	1	7	-9	9.2*	-3	-6	-4
CC(C)c1nnc(N2C(=O)C(O)=C(C(=O)c3cccs3)C2c2ccccc2)s1 (stereo unspecified)	/	7.2*	/	-54	/	17*	0	0	-2
CC(=O)c1cc(C)ccc1OC(=O)CN1C(=O)c2ccccc2C1=O	-10	0	-7	12	-1	2	/	/	/

Screening results (PubChem BioAssay)
